Results from ChEMBL document CHEMBL4312005, “Optimization of pyrrolizine-based Schiff bases with 4-thiazolidinone motif: Design, synthesis and investigation of cytotoxicity and anti-inflammatory potency” (Eur J Med Chem, 2020).

Experiments:
[1] = test system: MCF7; assay: Induction of apoptosis in human MCF7 cells assessed as early apoptotic cells at 1 uM incubated for 24 hrs by annexin V FITC and propidium iodide staining based flow cytometry (reference value: 0 to 9 %); assay type: functional
[2] = Selectivity index, ratio of IC50 for cytotoxicity against human MRC5 cells to IC50 for antiproliferative activity against human MCF7 cells; conditions: MRC5 cells versus MCF7 cells
[3] = test system: MCF7; assay: Cell cycle arrest in human MCF7 cells assessed as G2/M phase accumulation at 10 uM incubated for 24 hrs by propidium iodide based flow cytometry (reference value: 17.2 to 26.8 %); assay type: functional
[4] = test system: MCF7; assay: Cell cycle arrest in human MCF7 cells assessed as subG1 accumulation at 10 uM incubated for 24 hrs by propidium iodide based flow cytometry (reference value: 0.6 to 3 %); assay type: functional
[5] = Selectivity index, ratio of IC50 for cytotoxicity against human MRC5 cells to IC50 for antiproliferative activity against human HT-29 cells; conditions: MRC5 cells versus HT-29 cells
[6] = test system: MCF7; assay: Cell cycle arrest in human MCF7 cells assessed as S phase accumulation at 1 uM incubated for 24 hrs by propidium iodide based flow cytometry (reference value: 17.3 to 28.5 %); assay type: functional
[7] = test system: MCF7; assay: Cell cycle arrest in human MCF7 cells assessed as G2/M phase accumulation at 1 uM incubated for 24 hrs by propidium iodide based flow cytometry (reference value: 17.2 to 26.8 %); assay type: functional
[8] = test system: Rattus norvegicus; assay: Antiinflammatory activity against albino rats assessed as inhibition of carrageenan-induced paw edema at 0.5 mmol, po measured after 2 hrs relative to control; assay type: functional
Outline: (§1)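 Carrageenan rat paw edema (Winter method) in male and female adult albino rats (100-140 g). […] Swelling inhibition expressed as % of control at 2-4 h after carrageenan injection.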

[9] = test system: Rattus norvegicus; assay: Antiinflammatory activity against albino rats assessed as inhibition of carrageenan-induced paw edema at 0.5 mmol, po measured after 4 hrs relative to control; assay type: functional; outline: as §1
[10] = test system: MCF7; assay: Cell cycle arrest in human MCF7 cells assessed as G1 accumulation at 5 uM incubated for 24 hrs by propidium iodide based flow cytometry (reference value: 49.6 to 55.1 %); assay type: functional
[11] = test system: MCF7; assay: Induction of apoptosis in human MCF7 cells assessed as necrotic cells at 5 uM incubated for 24 hrs by annexin V FITC and propidium iodide staining based flow cytometry (reference value: 4.1 to […]); assay type: functional
[12] = test system: MCF7; assay: Cell cycle arrest in human MCF7 cells assessed as S phase accumulation at 10 uM incubated for 24 hrs by propidium iodide based flow cytometry (reference value: 17.3 to 28.5 %); assay type: functional
[13] = test system: MCF7; assay: Cell cycle arrest in human MCF7 cells assessed as G1 accumulation at 10 uM incubated for 24 hrs by propidium iodide based flow cytometry (reference value: 49.6 to 55.1 %); assay type: functional
[14] = test system: MCF7; assay: Induction of apoptosis in human MCF7 cells assessed as late apoptotic cells at 1 uM incubated for 24 hrs by annexin V FITC and propidium iodide staining based flow cytometry (reference value: 0 to 2.5 %); assay type: functional
[15] = test system: MCF7; assay: Induction of apoptosis in human MCF7 cells assessed as viable cells at 1 uM incubated for 24 hrs by annexin V FITC and propidium iodide staining based flow cytometry (reference value: 76 to 95.9 %); assay type: functional; conditions: MCF7, 24 h, read-out: Activity
[16] = test system: MCF7; assay: Cell cycle arrest in human MCF7 cells assessed as G2/M phase accumulation at 5 uM incubated for 24 hrs by propidium iodide based flow cytometry (reference value: 17.2 to 26.8 %); assay type: functional
[17] = test system: MCF7; assay: Induction of apoptosis in human MCF7 cells assessed as necrotic cells at 1 uM incubated for 24 hrs by annexin V FITC and propidium iodide staining based flow cytometry (reference value: 4.1 to […]); assay type: functional
[18] = test system: MCF7; assay: Induction of apoptosis in human MCF7 cells assessed as necrotic cells at 10 uM incubated for 24 hrs by annexin V FITC and propidium iodide staining based flow cytometry (reference value: 4.1 to […]); assay type: functional
[19] = test system: MCF7; assay: Induction of apoptosis in human MCF7 cells assessed as viable cells at 5 uM incubated for 24 hrs by annexin V FITC and propidium iodide staining based flow cytometry (reference value: 76 to 95.9 %); assay type: functional; conditions: MCF7, 24 h, read-out: Activity
[20] = Selectivity index, ratio of IC50 for cytotoxicity against human MRC5 cells to IC50 for antiproliferative activity against human A2780 cells; conditions: MRC5 cells versus A2780 cells
[21] = test system: MCF7; assay: Cell cycle arrest in human MCF7 cells assessed as subG1 accumulation at 5 uM incubated for 24 hrs by propidium iodide based flow cytometry (reference value: 0.6 to 3 %); assay type: functional
[22] = test system: MCF7; assay: Induction of apoptosis in human MCF7 cells assessed as viable cells at 10 uM incubated for 24 hrs by annexin V FITC and propidium iodide staining based flow cytometry (reference value: 76 to 95.9 %); assay type: functional; conditions: MCF7, 24 h, read-out: Activity
[23] = test system: MCF7; assay: Induction of apoptosis in human MCF7 cells assessed as late apoptotic cells at 10 uM incubated for 24 hrs by annexin V FITC and propidium iodide staining based flow cytometry (reference value: 0 to 2.5 %); assay type: functional
[24] = test system: MCF7; assay: Cell cycle arrest in human MCF7 cells assessed as subG1 accumulation at 1 uM incubated for 24 hrs by propidium iodide based flow cytometry (reference value: 0.6 to 3 %); assay type: functional
[25] = test system: MCF7; assay: Antiproliferative activity against human MCF7 cells assessed as cell viability at 5 uM incubated for 48 hrs by MTT assay (reference value: 100 %); assay type: functional; conditions: MCF7, 48 h, read-out: Activity
Outline: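 Preliminary single-dose screen by MTT assay. MCF-7 cells grown in DMEM/10% FBS were exposed to 5 μM compound for 48 h, and growth% was determined. Values are mean ± S.D., n = 6.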

[26] = test system: MCF7; assay: Induction of apoptosis in human MCF7 cells assessed as early apoptotic cells at 5 uM incubated for 24 hrs by annexin V FITC and propidium iodide staining based flow cytometry (reference value: 0 to 9 %); assay type: functional
[27] = test system: MCF7; assay: Induction of apoptosis in human MCF7 cells assessed as late apoptotic cells at 5 uM incubated for 24 hrs by annexin V FITC and propidium iodide staining based flow cytometry (reference value: 0 to 2.5 %); assay type: functional
[28] = test system: MCF7; assay: Induction of apoptosis in human MCF7 cells incubated for 24 hrs by annexin V FITC and propidium iodide staining based flow cytometry; assay type: functional, cell-based

**Q.** Which Activity [1] does the source give for CC(C)C/C=N/c1c(C#N)c2n(c1C(=O)Nc1ccc(Br)cc1)CCC2 here?
**A.** 13.3%

**Q.** What about the selectivity ratio [2] of the same compound?
**A.** 39 to 258

**Q.** What about the Activity [3] of the same compound?
**A.** 15.1%

**Q.** And the Activity [4]?
**A.** 0.7%

**Q.** And the selectivity ratio [5]?
**A.** 39 to 258

**Q.** And the Activity [6]?
**A.** 55.6%

**Q.** And the Activity [7]?
**A.** 12.4%

**Q.** And the “inhibition (INH)” value [8]?
**A.** 18.13%

**Q.** What about the “inhibition (INH)” value [9] of the same compound?
**A.** 30.82%

**Q.** What about the Activity [10] of the same compound?
**A.** 30.2%

**Q.** What about the Activity [11] of the same compound?
**A.** 13.4%

**Q.** What about the Activity [12] of the same compound?
**A.** 55.2%

**Q.** And the Activity [13]?
**A.** 29.6%

**Q.** And the Activity [14]?
**A.** 10.5%

**Q.** What about the viability at 1 µM [15] of the same compound?
**A.** 55.4%

**Q.** And the Activity [16]?
**A.** 14.4%

**Q.** What about the Activity [17] of the same compound?
**A.** 20.8%

**Q.** What about the Activity [18] of the same compound?
**A.** 14.7%

**Q.** What about the viability at 5 µM [19] of the same compound?
**A.** 58.9%

**Q.** What about the selectivity ratio [20] of the same compound?
**A.** 39 to 258

**Q.** And the Activity [21]?
**A.** 0.9%

**Q.** And the viability at 10 µM [22]?
**A.** 57.6%

**Q.** And the Activity [23]?
**A.** 12.2%

**Q.** What about the Activity [24] of the same compound?
**A.** 1%

**Q.** And the viability at 5 µM [25]?
**A.** 56%

**Q.** And the Activity [26]?
**A.** 16.5%

**Q.** What about the Activity [27] of the same compound?
**A.** 11.2%

**Q.** For CCC1SCC(=O)N1c1c(C#N)c2n(c1C(=O)Nc1ccccc1)CCC2 (stereo unspecified), which Activity [1] is on record?
**A.** 11.5%

**Q.** What about the selectivity ratio [2] of the same compound?
**A.** 3 to 15

**Q.** And the Activity [3]?
**A.** 14.1%

**Q.** What about the Activity [4] of the same compound?
**A.** 8.9%

**Q.** What about the Activity [6] of the same compound?
**A.** 20.6%

**Q.** And the Activity [7]?
**A.** 15.6%

**Q.** What about the Activity [28] of the same compound?
**A.** Dose-dependent effect

**Q.** What about the Activity [10] of the same compound?
**A.** 59.4%

**Q.** And the Activity [11]?
**A.** 0.9%

**Q.** What about the Activity [12] of the same compound?
**A.** 14.2%

**Q.** And the Activity [13]?
**A.** 59.1%

**Q.** What about the Activity [14] of the same compound?
**A.** 7.5%

**Q.** What about the viability at 1 µM [15] of the same compound?
**A.** 80.1%

**Q.** What about the Activity [16] of the same compound?
**A.** 15.8%

**Q.** And the Activity [17]?
**A.** 1%

**Q.** And the Activity [18]?
**A.** 3.7%

**Q.** And the viability at 5 µM [19]?
**A.** 77.8%

**Q.** What about the selectivity ratio [20] of the same compound?
**A.** 3 to 15

**Q.** What about the Activity [21] of the same compound?
**A.** 2.4%

**Q.** And the viability at 10 µM [22]?
**A.** 66.6%

**Q.** And the Activity [23]?
**A.** 10.3%

**Q.** And the Activity [24]?
**A.** 2.4%

**Q.** What about the Activity [26] of the same compound?
**A.** 14.3%

**Q.** What about the Activity [27] of the same compound?
**A.** 6.9%
